Bioassay records (PubChem BioAssay)
Hits are enriched below; roughly 1.7% of the tested compounds scored in any of these assays.
PGC1a acetyl inh – PGC1a acetylation modulation, inhibitor mode; U2OS PGC1a acetylation, AlphaScreen anti-acetyl-lysine; with virally co-expressed GCN5 acetyltransferase; hit rate 0.17% among 350,000; inhibition, % at 15.6 µM; AID 651687;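 active means every replicate shows inhibition of at least 40%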;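 further: 0% = neutral control wells and 100% = positive control wells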
miR122 inh – blocks miR-122 activity in Huh7 sensor cells; Huh7 miR-122 Renilla luciferase sensor, 48 h; neutral wells = 0, positive control = 100; activation (reporter increase), % at 12.5 µM; hit rate 0.3% among 340,000; AID 602342;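 active means mean replicate activation score at least 90 and every replicate individually at or above 90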;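 further: higher luciferase means less miR-122 activity so hits act as miR-122 inhibitors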
ARNT TACC3 PPI – ARNT/TACC3 interaction disruption | Q9Y6A5 | AlphaScreen His-ARNT PAS-B/GST-TACC3 binding, luminescence; TACC3 fragment carries E629A point mutation | inhibition, % at 9.99 µM | hit rate 0.66% among 390,000;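 active means mean inhibition of replicates at least 50% and at least half of replicates each reaching 50%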;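 further: 0% = complete ARNT plus TACC3 wells and 100% = ARNT alone without TACC3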
CAL PDZ FP-1 – CAL PDZ (human) peptide binding inhibition; inhibition, % at 24.9 µM; AID 602252; purified CAL PDZ, TMR-peptide fluorescence polarization, 1 h; hit rate 0.92% among 300,000; Q9HD26;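 active means mean inhibition of at least 30% with at least half of replicates also reaching 30%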;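 further: 0% = DMSO neutral control and 100% = excess unlabeled competitor peptide PRC23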
F508del corr – correctors of CFTR F508del function in bronchial epithelial cells; CFBE cells, YFP halide quenching; stimulated with forskolin plus potentiator P3; % fluorescence drop versus neutral controls; activity (quench increase), % at 7.58 µM; hit rate 0.36% among 350,000;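 active means mean added fluorescence quench of at least 8% versus neutral control, with both replicates also reaching 8%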;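 further: cells transiently co-express mutant CFTR-F508del with the halide-sensitive YFP; corrector assay measuring rescue of mutant channel to the surface after 24 h compound exposure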
CAL PDZ FP-2 – blocks peptide binding to human CAL PDZ domain. Q9HD26. purified CAL PDZ, TMR-peptide fluorescence polarization, 1 h. inhibition, % at 20 µM. hit rate 0.02% among 330,000. AID 504414;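 active means highest replicate inhibition of at least 40%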;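 further: plate controls were DMSO neutral control wells for no effect and unlabeled competitor peptide control wells for full effect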
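Test system: purified CerCALP PDZ construct; Compound dosing: one concentration, 20 µM compound; Also added: TMR-labelled reporter peptide T*-PRC34 bound in PDZ groove; Read-out: inhibition from polarization loss; Controls: unlabelled peptide and DMSO controls; Signal: FP readout, S and P plane fluorescence; Incubation: 1 h at RT.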
Numbers without * were called inactive; ? = inconclusive; nt = no result given; + = active, no number; [ ] = another dose, or the depositor's remark.

SMILES | PGC1a acetyl inh | miR122 inh | ARNT TACC3 PPI | CAL PDZ FP-1 | F508del corr | CAL PDZ FP-2
O=C(N/N=C/c1c(Cl)cccc1Cl)c1cccc(F)c1 | -9.9 | 4.5 | 2.7 | -1.2 | -1.8 | nt
COc1cccc(CN2C[C@@H]3N[C@H](C2)C3c2ccc(-c3ccccc3C)cc2)c1 (stereo partly specified) | -21.7 | nt | nt | nt | -0.7 | nt
C[C@@H]1CN([C@@H](C)CO)C(=O)c2cc(-c3cccc(F)c3)cnc2O[C@@H]1CN(C)S(=O)(=O)c1cccc(F)c1 | 5.2 | 4.1[16.7 µM] | 5.1 | nt | -0.6 | nt
COc1cc2c(cc1OC)-c1cc(NC3CCCCCCC3)nc(=O)n1CC2 | -19.8 | -12.6 | 12.5 | -6.1 | nt | -4.7
CC1CCCCN1C(=O)CN(C)S(=O)(=O)c1cccc2nsnc12 (stereo unspecified) | 41.6* | 2.3 | -2.9 | -1.7 | -2.0 | -2.6
CN1C(=O)c2cccc3c(Cl)ccc(c23)C1=O | -9.3 | -6.1 | -25.3 | 1.3 | nt | -2.7
CCOc1cc(/C=N/NC(=O)c2ccncc2)ccc1OS(C)(=O)=O | -8.7 | -10.9 | -1.1 | 1.8 | nt | -0.4
C[C@H]1CCCCO[C@@H](CN(C)C(=O)CCC(F)(F)F)[C@@H](C)CN([C@@H](C)CO)C(=O)c2cc(NC(=O)NC3CCCCC3)ccc2O1 | -1.5 | 1.3[16.7 µM] | 21.8 | nt | -1.6 | nt
CCCCOc1ccc(C(=O)Oc2cc(C)[nH]c(=O)c2[N+](=O)[O-])cc1 | 11.9 | 1.1 | 46.1* | -1.4 | 4.0 | -1.6
C[C@H](CO)N1C[C@H](C)[C@H](CN(C)CC2CC2)Oc2ccc(NC(=O)c3ccncc3)cc2CC1=O | -0.6 | -6.2[16.7 µM] | 6.8 | nt | 1.5 | nt
CC(C)c1ccc(/C=C/C(=O)CCC(=O)O)cc1 | 3.9 | 213.3* | -17.4 | 2.2 | -0.6 | 0.5
COc1cc(C(=O)NCC2CCCO2)ccc1OCc1ccc(Cl)cc1 (stereo unspecified) | nt | nt | -7.3 | -4.9 | 11.1* | -1.8
CCCNC(=S)Nc1ccc2nc(-c3ccccn3)c(-c3ccccn3)nc2c1 | nt | -11.5 | 56.6* | -5.4 | nt | -1.7
Cc1ccc(C(=O)NN=C2CCCC2)cc1C | nt | -2.0 | -7.1 | -2.2 | nt | 0.5
Cc1cc(C)cc(NC(=O)N2CCCC2C(=O)NCc2ccco2)c1 (stereo unspecified) | nt | nt | -5.1 | 75.6* | 0.4 | 0.3
CS(=O)(=O)c1ccc(C(=O)NC2CCCc3ccccc32)cc1 (stereo unspecified) | nt | nt | -3.8 | 57.9* | nt | 0.2
O=C1OC2(CCCCC2)OC(=O)C1=CNc1nc2ccccc2s1 | nt | 4.1 | 13.8 | 51.9* | nt | 30.2
OC(c1ccc(Cl)c(F)c1)c1ncc(-c2ccccc2F)[nH]1 (stereo unspecified) | nt | ? | nt | nt | 1.8 | nt
COc1ccc(CN(C)C[C@@H]2Oc3ccc(NC(=O)C4CC4)cc3C(=O)N([C@H](C)CO)C[C@H]2C)cc1 | 4.9 | 58.4[16.7 µM] | -7.2 | nt | 1.4 | nt
CCOC(=O)Nc1ccc(C(=O)/C=C/c2ccccc2)cc1 | 48.2 | 15.2 | -5.0 | 79.4* | 1.4 | -1.2
O=C(NCc1ccc(Cl)cc1)c1cc2ccccc2oc1=O | 5.2 | -3.2 | -3.2 | -2.9 | -1.0 | -1.1
COCC(=O)N1C[C@@H](C)[C@@H](OC)CN(C)C(=O)c2ccc(NC(=O)C3CCC3)cc2OC[C@@H]1C | 6.8 | -2.9[16.7 µM] | -5.8 | nt | -0.9 | nt
C[C@@H]1CN([C@H](C)CO)C(=O)c2cc(NC(=O)Nc3cccc4ccccc34)ccc2O[C@@H](C)CCCCO[C@@H]1CN(C)S(=O)(=O)c1ccc(F)cc1 | -13.9 | 7.1[16.7 µM] | 9.7 | nt | 1.0 | nt
CO[C@@H]1CN(C)C(=O)c2cc(NC(=O)C3CCCC3)ccc2OC[C@@H](C)N(C(=O)CC2CC2)C[C@@H]1C | 7.5 | -9.0[16.7 µM] | 5.4 | nt | 1.5 | nt
COc1cc2c(cc1OC)C(C)N(C(=O)Nc1cc(C)cc(C)c1)CC2 (stereo unspecified) | -3.5 | 35.8 | 30.7 | 1.3 | 12.8* | -4.1
SMILES | PGC1a acetyl inh | miR122 inh | ARNT TACC3 PPI | CAL PDZ FP-1 | F508del corr | CAL PDZ FP-2
COc1cc2c(cc1OC)-c1cc(NC3CC3)nc(=O)n1CC2 | -9.7 | -3.1 | 53.1* | -5.3 | nt | -2.3
O=C(C[C@H]1C[C@H]2c3cc(NS(=O)(=O)c4ccccc4)ccc3O[C@H]2[C@@H](CO)O1)NC1CCCC1 | -3.4 | 2.0[16.7 µM] | -11.3 | nt | -0.2 | nt
CCn1nc(C)c(CNC(=O)c2ccc(OC3CCN(Cc4ccccn4)CC3)cc2)c1C | 12.3 | -4.4 | 7.5 | 50.2* | 0.9 | -0.7
COc1ccc(CN2CCN(c3ncnc4scc(-c5ccc(F)cc5)c34)CC2)cc1 | nt | -1.6 | 48.0* | -9.1 | -0.1 | -0.6
Oc1c(Cl)cc(CN2CCCCC2)c2cccnc12 | 1.7 | nt | 76.6* | -3.7 | nt | nt
COc1cc(/C=N/NC(=S)NCC2CCCO2)cc(OC)c1OC (stereo unspecified) | nt | nt | -0.4 | 35.7* | 0.5 | 0.9
CCOc1cc(/C=N/NC(=O)c2ccncc2)cc(Cl)c1OS(C)(=O)=O | -0.6 | -0.5 | 9.1 | 53.5* | -1.0 | -4.1
COc1cc(C(c2sc3nc(C)nn3c2O)N2CCN(c3ccccc3)CC2)cc(OC)c1OC (stereo unspecified) | nt | nt | 0.5 | -5.8 | 8.5* | -1.2
Cc1n[nH]c(=S)n(NC(=O)CC(=O)Nn2c(=S)[nH]nc(C)c2=O)c1=O | 8.3 | nt | 67.4* | 0.6 | 2.7 | -0.3
COC(=O)c1cccc(-c2ccc(C(c3c(C)[nH][nH]c3=O)c3c(C)[nH][nH]c3=O)o2)c1 | 5.0 | 9.6 | 63.7* | 2.5 | 0.2 | -3.0
COc1ccc(NC(=O)Nc2ccc3c(c2)[C@H]2C[C@@H](CC(=O)NC4CCCCC4)O[C@@H](CO)[C@H]2O3)cc1 | -1.4 | -1.5[16.7 µM] | -7.3 | nt | -0.5 | nt
CNC[C@@H]1Oc2cc(C#Cc3ccccn3)ccc2S(=O)(=O)N([C@H](C)CO)C[C@H]1C | 0.5 | -6.9[16.7 µM] | 45.6* | nt | -3.0 | nt
CCOC(=O)C1(Cc2cccc(Cl)c2)CCCN(C(=O)c2ccnn2C)C1 (stereo unspecified) | -12.3 | 0.5 | 0.8 | 40.9* | -0.7 | -1.0
CCN(CC(=O)NCc1cccs1)C(=O)c1cccc(Cl)c1 | -2.0 | 4.2 | -12.7 | -1.8 | -1.4 | 0.1
C/C=C/c1ccc([C@@H]2[C@@H](CO)N(C(=O)C3CCCC3)C23CN(C(=O)NC(C)C)C3)cc1 | 9.7 | nt | nt | nt | -0.4 | nt
CNC[C@H]1Oc2ccc(N(C)C)cc2CC(=O)N([C@H](C)CO)C[C@@H]1C | 1.7 | 1.0[16.7 µM] | -1.0 | nt | -1.3 | nt
O=C(NCc1ccccc1)Nc1cccn(Cc2ccc(F)cc2)c1=O | nt | nt | -5.4 | 13.5 | nt | 0.4
COc1ccc(NC(=O)N(C)C[C@H]2OCCCC[C@@H](C)Oc3ccc(NC(=O)c4ccccc4)cc3C(=O)N([C@@H](C)CO)C[C@@H]2C)cc1 | 13.6 | 10.6[16.7 µM] | -2.6 | nt | 1.0 | nt
CO[C@@H]1CN(C)C(=O)c2cc(NS(C)(=O)=O)ccc2OC[C@H](C)N(C(=O)NC(C)C)C[C@@H]1C | -0.1 | -18.4[16.7 µM] | nt | nt | 0.5 | nt
Cc1sc2nc(-c3ccccn3)[nH]c(=O)c2c1-c1ccccc1 | nt | -16.5 | 79.4* | nt | 2.5 | -2.1
O=C(NCC[C@@H]1CC[C@H](NS(=O)(=O)Cc2ccccc2)[C@@H](CO)O1)C1CCC1 | -2.8 | -4.5[16.7 µM] | nt | nt | -1.3 | nt
COCCNC(=O)c1ccc(C)c(S(=O)(=O)Nc2ccc(C)cc2)c1 | -9.8 | ? | 0.3 | 1.0 | -1.7 | 0.2
